The test system of one test is CAKI-1. Put plainly: inhibitory activity against renal tumor […] cell line. It is filed as functional. To be noted: Homo sapiens. The gist of the method: (§1)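 Tested in the NCI human cell line panel. GI50 = drug concentration (nM) giving growth inhibition to 50% of controls; values below 10 nM were taken as 10 nM in calculations.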
In a further test the test system is HCT-116. Put plainly: inhibitory activity against colon HCT116 cell line. It is filed as functional. To be noted: Homo sapiens. The gist of the method: as §1
The next test relates to HT-29. Kind of test: inhibitory activity against colon HT-29 cell line. It is filed as functional. As to conditions: Homo sapiens. Put shortly: as §1
Test [1] deals with Jurkat. Put plainly: Concentration required to inhibit 50% growth of human Jurkat cells. The class given is functional, cell-based. Put shortly:
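Jurkat leukemia (JLC) cells seeded at 3.75 × 10^3 cells/well and exposed to drug for 4 days; growth measured by sulforhodamine assay. IC50 = drug concentration (nM) reducing cell number to 50% of control cultures. Independent assays in duplicate, coefficients of variation ca. 25%.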

The test system of another test is MCF7. Put plainly: inhibitory activity against multi drug resistant MCF cell line. The class given is functional. As to conditions: Homo sapiens, in the assay text read “MCF7 cell line” for “multi drug resistant MCF cell line”. The gist of the method: as §1
Test [2] relates to Lewis lung carcinoma cell line. Put plainly: Inhibitory activity of tested against Murine Lewis lung carcinoma. As to conditions: Mus musculus. It is filed as functional, cell-based. Put shortly:
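Lewis lung carcinoma (LLTC) cells at 10^3 cells/well, 4-day continuous drug exposure, growth read by sulforhodamine assay. IC50 (nM) = concentration giving 50% of control cell number. Duplicate independent assays, CV ca. 25%.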

The test system of another test is NCI/ADR-RES. Kind of test: inhibitory activity against multi drug resistant NCI/ADR cell line. It is filed as functional. To be noted: Homo sapiens. The gist of the method:
as §1

In a further test the test system is P388. Kind of test: Inhibitory activity against Murine […]. It is filed as functional, cell-based. As to conditions: Mus musculus. The gist of the method:
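Murine P388 leukemia cells seeded at 4.5 × 10^3 cells/well, cultured 3 days with drug; growth measured by [3H]TdR uptake. IC50 = drug concentration (nM) reducing cell number to 50% of controls. Independent assays in duplicate, CV ca. 25%.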

A further test has as its system SK-OV-3. Kind of test: inhibitory activity against ovarian carcinoma SKOV3 cell line. It is filed as functional. To be noted: Homo sapiens. Put shortly:
as §1

Test [3] deals with Jurkat. Put plainly: Ratio of inhibitory activity against amsacrine resistant jurkat cells to inhibitory activity against wild type human jurkat cells. The class given is functional. The gist of the method: (§2)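 Wild-type Jurkat (JLC) and its amsacrine-resistant (JLA) or doxorubicin-resistant (JLD) sublines each seeded at 3.75 × 10^3 cells/well, 4 days with drug, sulforhodamine read-out. IC50 (nM) for 50% of control cell number; ratio = resistant-line IC50 divided by JLC IC50. Duplicate assays, CV ca. 25%.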

In test [4] the test system is Jurkat. Put plainly: Ratio of inhibitory activity against doxorubicin resistant jurkat cells to inhibitory activity against wild type human jurkat cells. It is filed as functional. Put shortly: as §2

As usually defined, the GI50 is the concentration giving 50% growth inhibition. Lower therefore signals more potent growth inhibition. In general, IC50 refers to the concentration at which inhibition is half-maximal. As to `CN(CCCNC(=O)c1cccc2cc3cccc(Br)c3nc12)CCCNC(=O)c1cccc2cc3cccc(Br)c3nc12`, the concentration for 50% growth inhibition (GI50) is less than 0.01 µM in the test on CAKI-1; less than 0.01 µM in the test on HCT-116; less than 0.01 µM in the test with HT-29; 0.013 µM with MCF7; 0.11 µM with NCI/ADR-RES; 0.166 µM in the test on SK-OV-3. In addition, the IC50 with Jurkat [1] is 0.024 µM; in test [2], 0.006 µM; in the test on P388, 0.015 µM. Besides, the Ratio with Jurkat [3] is reported as 0.4; in the test on Jurkat [4] it was 0.9.

For `CN(CCCNC(=O)c1c(Cl)ccc2cc3ccccc3nc12)CCCNC(=O)c1c(Cl)ccc2cc3ccccc3nc12`, the GI50 with CAKI-1 was determined as 4.58 µM; with HCT-116 it was 0.171 µM; with HT-29, 0.727 µM; in the test on MCF7, 0.488 µM; in the test on NCI/ADR-RES, 37 µM; with SK-OV-3, 8.38 µM. In addition, the 50% inhibitory concentration (IC50) was 0.9 µM in the test on Jurkat [1], 2.98 µM in test [2] and more than 200 µM in the test on P388. The Ratio in the test with Jurkat [3] was determined as 0.9; in the test with Jurkat [4] it was 1.2.

On to `CCc1cccc2cc3cccc(C(=O)NCCCN(C)CCCNC(=O)c4cccc5cc6cccc(CC)c6nc45)c3nc12`, for which the GI50 is 0.104 µM in the test on CAKI-1; 0.221 µM in the test on HCT-116; 1.39 µM in the test with HT-29; 0.265 µM with MCF7; 1.34 µM with NCI/ADR-RES; 10 µM in the test with SK-OV-3. In addition, the IC50 worked out at 0.113 µM in the test on Jurkat [1], 0.027 µM in [2] and 0.17 µM in the test on P388. Also, the figures for the Ratio with Jurkat [3] and with Jurkat [4] were 0.7 and 0.9, respectively.

For `Cc1cccc2cc3cccc(C(=O)NCCCN(C)CCCNC(=O)c4cccc5cc6cccc(C)c6nc45)c3nc12`, the concentration for 50% growth inhibition (GI50) in the test on CAKI-1 is less than 0.01 µM; in the test on HCT-116, less than 0.01 µM; with HT-29, less than 0.01 µM; in the test on MCF7, less than 0.01 µM; in the test on NCI/ADR-RES, 0.116 µM; in the test with SK-OV-3, 0.087 µM. The IC50 in the test with Jurkat [1] was found to be 0.011 µM; in [2], 0.0018 µM; in the test with P388, 0.023 µM. Also, the results for the Ratio in the test on Jurkat [3] and in the test with Jurkat [4] were 0.4 and 0.7, respectively.

For `Cc1ccc2nc3c(C(=O)NCCCN(C)CCCNC(=O)c4cccc5cc6cc(C)ccc6nc45)cccc3cc2c1`, the GI50 with CAKI-1 came out at 0.268 µM; in the test with HCT-116, 0.012 µM; in the test with HT-29 it was 0.034 µM; in the test with MCF7, 0.19 µM; with NCI/ADR-RES it was 0.48 µM; with SK-OV-3, 1.18 µM. The IC50 is 0.275 µM in the test on Jurkat [1], 0.073 µM in test [2] and 0.27 µM with P388. Also, the Ratio with Jurkat [3] stood at 0.9; in the test with Jurkat [4] it was 1.1.

With `Cc1ccc(C)c2nc3c(C(=O)NCCCN(C)CCCNC(=O)c4cccc5cc6c(C)ccc(C)c6nc45)cccc3cc12`, the GI50 was less than 0.01 µM with CAKI-1; less than 0.01 µM in the test with HCT-116; less than 0.01 µM with HT-29; less than 0.01 µM in the test with MCF7; 0.172 µM in the test with NCI/ADR-RES; 0.32 µM in the test on SK-OV-3. Further, the results for the IC50 (in the test on Jurkat [1]; in [2]; in the test on P388) were 0.011 µM, 0.0032 µM and 0.024 µM, respectively. Also, the results for the Ratio in the test with Jurkat [3] and in the test on Jurkat [4] were 0.4 and 0.7, respectively.

As for `Cc1cccc2nc3c(C(=O)NCCCN(C)CCCNC(=O)c4cccc5cc6c(C)cccc6nc45)cccc3cc12`, the concentration for 50% growth inhibition (GI50) in the test with CAKI-1 was found to be 0.058 µM; in the test with HCT-116, 0.013 µM; with HT-29, 0.06 µM; in the test with MCF7 it was 0.174 µM; with NCI/ADR-RES, 1.04 µM; with SK-OV-3, 0.594 µM. In addition, the 50% inhibitory concentration (IC50) turned out to be 0.071 µM in the test with Jurkat [1], 0.016 µM in test [2] and 0.18 µM in the test on P388. The Ratio with Jurkat [3] is listed as 0.7; in the test on Jurkat [4], 1.

For the origin of these results see ChEMBL document CHEMBL1132256, “Structure-activity relationships for substituted bis(acridine-4-carboxamides): a new class of anticancer agents” (J Med Chem, 1999).
